Here are results for 13 molecules from ChEMBL document CHEMBL5247591, “Single-digit nanomolar inhibitors lock the aromatase active site via a dualsteric targeting strategy” (Eur J Med Chem, 2022).

The target of data set [1] is T1, Aromatase (Homo sapiens, UniProt P11511).
T1 sequence (P11511 whole entry): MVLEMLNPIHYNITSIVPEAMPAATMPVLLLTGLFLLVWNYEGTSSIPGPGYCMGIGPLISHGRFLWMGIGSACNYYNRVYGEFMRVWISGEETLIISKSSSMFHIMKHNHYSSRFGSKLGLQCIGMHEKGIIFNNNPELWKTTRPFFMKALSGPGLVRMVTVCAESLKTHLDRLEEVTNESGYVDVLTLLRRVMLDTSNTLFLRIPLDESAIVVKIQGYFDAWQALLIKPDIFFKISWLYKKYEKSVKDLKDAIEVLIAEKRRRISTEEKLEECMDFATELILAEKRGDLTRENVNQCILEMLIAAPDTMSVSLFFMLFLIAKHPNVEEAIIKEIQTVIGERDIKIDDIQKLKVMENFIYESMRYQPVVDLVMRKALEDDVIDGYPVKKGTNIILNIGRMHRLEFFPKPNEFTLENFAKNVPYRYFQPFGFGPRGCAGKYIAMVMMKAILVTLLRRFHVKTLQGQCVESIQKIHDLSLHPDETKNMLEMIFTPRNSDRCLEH
In words: Inhibition of recombinant human aromatase preincubated for 10 mins followed by substrate and beta-NADP+ addition and measured for 60 mins by fluorescence based assay. The procedure, abridged:
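Recombinant human aromatase with NADPH-generating system in aromatase assay buffer. Compounds tested at 1000, 100, 10, 1 and 0.1 nM, DMSO final ≤0,25% (v/v). Preincubated 37°C for 10 min, then fluorogenic substrate/β-NADP+ added. Fluorescence read at 488/527 nm for 60 min.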

The subject of another data set is MCF7. The data set can be described thus: Antiproliferative activity against estrogen positive human MCF7 cells assessed as inhibition of cell growth upto 50 uM incubated for 72 hrs by cell counting analysis. Format: functional, cell-based. The procedure, abridged: (§1)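 Cells seeded in duplicate (50.000 cells/well for MCF-7 and MDA-MB-231, 90.000 cells/well for MCF-10A). 24 h later exposed 72 h to 50-0.1 μM compound, with or without 1 μM testosterone; medium and treatments replaced at 48 h. Cells harvested with trypsin and counted with a cell counter. Three experiments.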

A further data set has as its system MDA-MB-231. The data set can be described thus: Antiproliferative activity against estrogen negative human MDA-MB-231 cells assessed as inhibition of cell growth upto 50 uM incubated for 72 hrs by cell counting analysis. Format: functional, cell-based. The procedure, abridged: as §1
The next data set deals with MCF-10A. The data set can be described thus: Cytotoxicity against human MCF-10A cells assessed as inhibition of cell growth upto 50 uM incubated for 72 hrs by cell counting analysis. Format: toxicity, cell-based. The procedure, abridged: as §1
The target of data set [2] is T1, Aromatase. The data set can be described thus: Inhibition of human placental microsome aromatase using androstenedione as substrate assessed as reduction in 3H2O formation preincubated for 5 mins in presence of NADPH followed by microsomal protein addition and measured after 3 hrs. Format: microsomes, Placenta.

SMILES strings stand for the structures. The source made the active and inactive calls. The rule behind the calls is not given here.

Usually IC50 stands for the concentration that inhibits the measured activity by half. On to `CCC#CCOc1ccc(C(=O)c2cccc(Cn3ccnc3)c2)cc1`, for which, at Aromatase [1], the IC50 worked out at 9 nM. For the same molecule, the inhibition entry with MCF7 and with MDA-MB-231 was “inactive” each time. Moreover, the Activity entry in the data set with MCF-10A is recorded as “Non-Toxic”.

With `COc1ccc(C(=O)c2ccc(Cn3ccnc3)cc2)cc1`, on Aromatase [2], the IC50 came to 238 nM.

As for `COc1ccc(C(=O)c2cccc(Cn3ccnc3)c2)cc1`, the IC50 on Aromatase [1] turned out to be 13 nM. Further, the inhibition result with MCF7 and in the data set with MDA-MB-231 was “inactive” in each case. Besides, the Activity entry in the data set with MCF-10A is “Non-Toxic”.

On to `CCC#CCOc1ccc(C(=O)c2ccc(Cn3ccnc3)cc2)cc1`, for which the IC50 at Aromatase [1] is 1420 nM. The inhibition result in the data set with MCF7 and in the data set on MDA-MB-231 was “inactive” throughout. Also, in the data set on MCF-10A, the Activity result is given as “Non-Toxic”.

In the case of `O=C(c1ccc(O)cc1)c1ccc(Cn2ccnc2)cc1`, at Aromatase [2], the concentration for half-maximal inhibition (IC50) amounted to 1100 nM.

In the case of `C#CCOc1ccc(C(=O)c2cccc(Cn3ccnc3)c2)cc1`, the IC50 at Aromatase [1] is 650 nM. The inhibition entry with MCF7 and in the data set with MDA-MB-231 was “inactive” in each case. Further, in the data set on MCF-10A, the Activity result is given as “Non-Toxic”.

For `CCCCCOc1ccc(C(=O)c2ccc(Cn3ccnc3)cc2)cc1`, the half-inhibitory concentration (IC50) at Aromatase [1] amounted to 1300 nM. In addition, the inhibition result in the data set on MCF7 and in the data set with MDA-MB-231 was “inactive” throughout. The Activity entry with MCF-10A was “Non-Toxic”.

`C#CCOc1ccc(C(=O)c2ccc(Cn3ccnc3)cc2)cc1`: at Aromatase [1], the IC50 turned out to be 210 nM. Moreover, the inhibition result with MCF7 and in the data set on MDA-MB-231 was “inactive” in each case. For the same molecule, in the data set with MCF-10A, the Activity entry is recorded as “Non-Toxic”.

With `CCCCCOc1ccc(C(=O)c2cccc(Cn3ccnc3)c2)cc1`, the IC50 on Aromatase [1] was 42 nM. Besides, the inhibition entry in the data set with MCF7 and in the data set on MDA-MB-231 was “inactive” throughout. Also, the Activity result with MCF-10A is reported as “Non-Toxic”.

On to `O=C(c1ccc(Cn2ccnc2)cc1)c1ccc(-c2ccccc2)cc1`, for which, at Aromatase [2], the IC50 amounted to 2530 nM.

With `CCCOc1ccc(C(=O)c2ccc(Cn3ccnc3)cc2)cc1`, the IC50 on Aromatase [1] came out at 374 nM. Moreover, the inhibition result with MCF7 and in the data set with MDA-MB-231 was “inactive” in each case. Besides, in the data set on MCF-10A, the Activity result is reported as “Non-Toxic”.

Turning to `O=C(c1ccc(O)cc1)c1cccc(Cn2ccnc2)c1`, on Aromatase [1], the IC50 worked out at 13 nM. The inhibition result in the data set on MCF7 and in the data set with MDA-MB-231 was “inactive” throughout. Also, the Activity result in the data set on MCF-10A was “Non-Toxic”.

Consider `CCCOc1ccc(C(=O)c2cccc(Cn3ccnc3)c2)cc1`, for which the IC50 at Aromatase [1] was determined as 2 nM. The inhibition entry with MCF7 and in the data set with MDA-MB-231 was “inactive” each time. Also, the Activity entry in the data set with MCF-10A was “Non-Toxic”.
